The target in experiment [1] is Neuromedin-K receptor (Homo sapiens, UniProt P29371, H316W). In words: Displacement of radioligand [3H]osanetant at human NK3 H316W mutant expressed in HEK293 cells. Format: cell-based.
The target of experiment [2] is T1, Neuromedin-K receptor (Homo sapiens) (UniProt P29371).
T1 sequence (whole entry): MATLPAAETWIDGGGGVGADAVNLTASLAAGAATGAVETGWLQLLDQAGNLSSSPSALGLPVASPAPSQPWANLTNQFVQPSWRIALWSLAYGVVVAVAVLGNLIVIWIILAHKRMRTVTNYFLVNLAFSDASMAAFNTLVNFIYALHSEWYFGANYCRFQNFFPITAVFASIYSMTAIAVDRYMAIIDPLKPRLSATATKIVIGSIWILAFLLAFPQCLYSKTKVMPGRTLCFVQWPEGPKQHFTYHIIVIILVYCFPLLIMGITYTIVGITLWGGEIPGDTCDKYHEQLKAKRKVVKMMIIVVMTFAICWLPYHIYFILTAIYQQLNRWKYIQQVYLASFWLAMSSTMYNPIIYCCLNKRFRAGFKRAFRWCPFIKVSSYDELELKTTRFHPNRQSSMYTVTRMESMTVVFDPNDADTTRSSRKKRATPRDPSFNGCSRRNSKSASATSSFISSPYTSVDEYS
In words: Noncompetitive inhibition at wild type human NK3 expressed in HEK293 cells assessed as decrease in [MePhe7]NKB-induced [3H]IP accumulation after 20 mins. Format: cell-based. The procedure, abridged:
(§1)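 HEK293 cells transiently expressing human NK3 WT or mutant, labeled with myo-[³H]inositol in LiCl buffer. Antagonist preincubated 20 min at 37 °C, then [MePhe⁷]NKB (0.01 nM–1 μM) added for 45 min at 37 °C. [³H]IP read by SPA beads. Schild analysis of EC50 shift and Emax depression across increasing antagonist concentrations gives pA2, slope and mode of antagonism.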

The subject of experiment [3] is HEK293. Nature of the experiment: Selectivity ratio of Ki for human NK3 H316F mutant expressed in HEK293 cells to Ki for wild type human NK3 receptor expressed in HEK293 cells. Format: cell-based.
The target in experiment [4] is Substance-P receptor (Homo sapiens, UniProt P25103, F264Y). In words: Partial noncompetitive inhibition of human F264Y6.51 mutant expressed in HEK293 cells assessed as decrease in SP1-induced [3H]IP accumulation after 20 mins. The class given is cell-based. The settings on record: read-out: pA2 (converted).
Chain of Substance-P receptor (Homo sapiens, UniProt P25103, F264Y) (P25103 whole entry F264Y): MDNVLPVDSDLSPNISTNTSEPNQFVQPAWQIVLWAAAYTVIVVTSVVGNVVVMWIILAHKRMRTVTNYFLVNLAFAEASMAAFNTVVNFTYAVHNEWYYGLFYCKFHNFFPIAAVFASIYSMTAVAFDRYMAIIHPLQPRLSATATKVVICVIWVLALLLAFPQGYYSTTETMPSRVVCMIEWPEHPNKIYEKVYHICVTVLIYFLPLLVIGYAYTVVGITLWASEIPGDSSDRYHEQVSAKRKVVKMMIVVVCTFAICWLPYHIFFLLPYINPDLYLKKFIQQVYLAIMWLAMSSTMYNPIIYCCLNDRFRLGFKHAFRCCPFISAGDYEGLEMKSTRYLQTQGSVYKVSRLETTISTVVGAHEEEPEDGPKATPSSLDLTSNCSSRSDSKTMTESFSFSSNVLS
The test system of experiment [5] is T2, Neuromedin-K receptor (Homo sapiens), P29371 [Y247F].
T2 sequence (whole entry): T1 sequence (whole entry) with Y247F
In words: Noncompetitive inhibition at human NK3 Y247F5.38 mutant expressed in HEK293 cells assessed as decrease in [MePhe7]NKB-induced [3H]IP accumulation after 20 mins. Format: cell-based. The procedure, abridged:
as §1

In experiment [6] the target is Neuromedin-K receptor (Homo sapiens, UniProt P29371, Y247F). In words: Displacement of radioligand [3H]osanetant at human NK3 Y247F mutant expressed in HEK293 cells. Format: cell-based.
Chain of Neuromedin-K receptor (Homo sapiens, UniProt P29371, Y247F) (P29371 whole entry Y247F): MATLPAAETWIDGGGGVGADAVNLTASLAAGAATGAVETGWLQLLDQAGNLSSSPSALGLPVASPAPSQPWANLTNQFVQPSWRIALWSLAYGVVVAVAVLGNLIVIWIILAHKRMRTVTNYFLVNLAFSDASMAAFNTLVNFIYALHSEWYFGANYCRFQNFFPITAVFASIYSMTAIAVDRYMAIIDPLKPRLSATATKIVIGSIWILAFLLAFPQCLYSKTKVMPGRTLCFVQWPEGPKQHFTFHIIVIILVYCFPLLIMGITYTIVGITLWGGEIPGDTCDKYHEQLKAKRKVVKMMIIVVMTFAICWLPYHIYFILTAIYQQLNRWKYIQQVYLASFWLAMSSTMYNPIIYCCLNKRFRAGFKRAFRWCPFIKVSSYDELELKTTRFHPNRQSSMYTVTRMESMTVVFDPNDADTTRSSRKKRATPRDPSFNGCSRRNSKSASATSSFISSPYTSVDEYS
Experiment [7] deals with T3, Neuromedin-K receptor (Homo sapiens), P29371 [Y315F].
T3 sequence (whole entry): T1 sequence (whole entry) with Y315F
In words: Noncompetitive inhibition at human NK3 Y315F6.51 mutant expressed in HEK293 cells assessed as decrease in [MePhe7]NKB-induced [3H]IP accumulation after 20 mins. The class given is cell-based. The method, boiled down: as §1

The next experiment relates to Gerbillinae. Nature of the experiment: Inhibition of foot tapping response in po dosed gerbil. The class given is functional.
In experiment [8] the test system is HEK293. In words: Selectivity ratio of Ki for human NK3 Y247W mutant expressed in HEK293 cells to Ki for wild type human NK3 receptor expressed in HEK293 cells. Format: cell-based.
The target of experiment [9] is T4, Substance-P receptor (Homo sapiens, UniProt P25103). In words: Displacement of radioligand [3H]SP from wild type human NK1 receptor expressed in HEK293 cells. Format: cell-based. The procedure, abridged:
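Membranes from transiently transfected HEK293 cells, 2.5 μg protein/well, in 50 mM HEPES pH 7.4 with 3 mM MnCl2, phosphoramidon, leupeptin and 0.04% BSA. 10 competitor concentrations (0.0003–10 μM), 90 min at rt. Nonspecific binding with 10 μM NK1 antagonist. Filtration, then scintillation counting. Ki by Cheng–Prusoff. Three experiments, each in duplicate.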

Experiment [10] addresses T4, Substance-P receptor. In words: Binding affinity at human NK1 receptor.

Structures are written as SMILES. Residue numbers refer to the chain shown, from its start. pKi: −log10 of the molar value. Activity calls are given as the source filed them. The rule behind the calls is not given here.

T4 sequence (P25103 whole entry): as the sequence (P25103 whole entry F264Y) above, with Y264F counted along it
Chain of Neuromedin-K receptor (Homo sapiens, UniProt P29371, H316W) (P29371 whole entry H316W): as the sequence (P29371 whole entry Y247F) above, with F247Y, H316W counted along it

A word on the pKi: it is −log10 of the Ki, conventionally taken in molar units. Lower therefore signals a large Ki. Broadly, the ED50 is the midpoint of the dose-response relation. Read a low ED50 as greater potency. In the case of `Cc1cc(F)ccc1-c1cc(N2CC[C@H](O)[C@H]2CO)ncc1N(C)C(=O)C(C)(C)c1cc(C(F)(F)F)cc(C(F)(F)F)c1`, the pKi was 5.70 on Neuromedin-K receptor [1], 8.41 at Neuromedin-K receptor [6], 9.15 on Substance-P receptor [9] and 9.15 at Substance-P receptor [10]. Moreover, the inhibition entry in [2], in experiment [5] and in experiment [7] was “Active” in each case. The Ratio Ki in the experiment on HEK293 [3] was determined as 4.3; in the experiment with HEK293 [8], 1.2. For the same compound, at Substance-P receptor [4], the Kb is 28.8 nM. The ED50 in the experiment with Gerbillinae turned out to be 0.4 mg/kg.

Source of the values: ChEMBL document CHEMBL2203099, “Identification of a crucial amino acid in the helix position 6.51 of human tachykinin neurokinin 1 and 3 receptors contributing to the insurmountable mode of antagonism by dual NK₁/NK₃ antagonists” (J Med Chem, 2012).
